Bioassay records (PubChem BioAssay)
NCF1 inh – inhibitors of human p47phox binding | P14598 | p47phox/p22phox peptide binding, fluorescence polarization, 2 h | inhibition, % at 24.7 µM | hit rate 0.53% among 220,000;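 active = inhibition above about 30%, limit read from the data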;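 also: 0% = p47phox with labelled peptide and 100% = labelled peptide alone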
pCIP destab – lowers stability of the mouse p/CIP coactivator protein; decrease of EGFP signal, % at 10 µM; hit rate 0.01% among 290,000; Q05BA5; F442A p/CIP-EGFP cells, EGFP fluorescence, 16 h;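 active = EGFP signal decrease of at least 30% at 10 µM or well 3 SD below plate mean, unless failing retest; inactive = the rest, including hits failing retest or dose response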
RAM inhibit – yeast RAM network inhibition; S. cerevisiae dse1pr::URA3 reporter, 5-FOA growth OD615, 2 d; analog-sensitive cbk1-as2 kinase mutant strain; inhibition, % at 50 µM; hit rate 1.8% among 190,000; AID 868;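 active = inhibition above a set limit, 3 SD over mean compound inhibition, cut at about 8.4% in these data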;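 also: 0% = DMSO-only wells with no growth and 100% = 10 µM 1-NA-PP1 full growth; inhibition rescues growth on 5-FOA so higher OD means more RAM inhibition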
Dynein transport – blocks dynein driven cargo transport along microtubules. 3617.4 mouse cells, GR-EGFP nuclear translocation imaging; test concentration mostly 20 µM; stimulated with dexamethasone, 1 µM; stronger effect = lower value. z-score, hits read low. hit rate 0.47% among 220,000. AID 1381;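 active = plate z-score of nuclear minus cytoplasmic receptor signal below a set negative limit, without overly bright fluorescence or cell loss, cut at about -3.5 in these data, passing the limit was not always enough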;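 also: z-score of nuclear minus cytoplasmic ring GR-EGFP intensity difference per well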
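Also added: dexamethasone, 1.0 µM final. Medium: tet-free, stripped-serum medium. Detection: fixed, Hoechst-stained cells imaged at 10x for EGFP. Read-out: nuclear-to-cytoplasmic GR-EGFP distribution per well. Times: induction 48 h, compound 1 h, agonist 30 min.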
The depositor's hits bear a star; x = not tested or not shown. An excerpt weighted towards active compounds, which were near 1.9% of everything screened.

SMILES	NCF1 inh	pCIP destab	RAM inhibit	Dynein transport
CCN(CC)S(=O)(=O)c1cc(NS(=O)(=O)c2cccc(Cl)c2Cl)ccc1C	-4	-6	10*	-0.77
COc1cc2c(cc1OC)n(CC(=O)NC1CCCCCC1)n1c(C)cc(=O)nc21	x	-13	x	x
Cc1cc(C)c2c(=O)[nH]c(SCC(=O)c3ccc(F)c(C)c3)nc2n1	38*	-10	4	-0.91
CCCCCC[n+]1c(-c2ccc(Cl)cc2Cl)csc1Nc1ccccc1	-5	-6	9.0*	-0.43
COCCNC(=S)N(CCc1c(C)[nH]c2ccc(Cl)cc12)Cc1cccs1	-9	-10	9.8*	-0.35
COc1ccc(NC(=O)Nc2c[nH]c(=O)[nH]c2=O)cc1	x	-12	x	x
Cc1ccc(OCc2nc(-c3cccs3)no2)c([N+](=O)[O-])c1	-4	-2	8.7*	1.1
CC(CC(=O)O)Nc1ccccc1O (stereo not drawn)	-3	-11	1	0.29
C=CCSc1nc2c(c(C3CC=CCC3)c1C#N)CCC2 (stereo not drawn)	3	-3	3	-0.13
Cc1ccccc1-c1nc(CS(=O)(=O)CC(=O)NCCN2CCOCC2)c(C)o1	69*	-4	0	-1.7
O=C(CCC1CCCN(C(=O)Cc2cccc(F)c2)C1)N1CCN(c2ccccn2)CC1 (stereo not drawn)	-3	-8	4	1.2
Cc1ccc(S(=O)(=O)N2CCCCC2)cc1NC(=O)COC(=O)Cc1cccc(C(F)(F)F)c1	-12	-4	9.2*	-0.11
CC1CC1c1ccc(/C=C(\C#N)C(=O)Nc2cccc(Cl)c2Cl)o1 (stereo not drawn)	-18	-4	-1	0.2
CCN(Cc1ccccc1)CC(O)COC(c1ccc(OC)cc1)c1ccc(OC)cc1 (stereo not drawn)	x	-5	x	x
CC(C)(C)N(Cc1ccccc1)C(=O)c1ccc(Cl)cc1[N+](=O)[O-]	-5	-6	2	0.39
CCN(CC)S(=O)(=O)c1cc(C(=O)OCC(=O)Nc2ccc(-c3nc4ccc(C)cc4s3)cc2)ccc1F	-13	4	7	0.011
O=C(O)c1nn(CCOc2cccc(Cl)c2)c(=O)c2ccccc12	-4	-7	8.8*	0.57
CCc1nnc(NC(=O)CSc2nc(-c3ccccc3)nc3ccccc23)s1	5	4	1	0.081
CCN(CC)S(=O)(=O)c1cc(NC(=O)COC(=O)CCC(=O)c2ccc(F)cc2)ccc1C	-32	-3	9.5*	-0.76
CC(=O)Nc1ccc(S(=O)(=O)NC(CC(=O)NCCCN2CCOCC2)C(C)C)cc1 (stereo not drawn)	-5	-6	1	0.47
CN(C)c1ccc(-c2noc(C3CCN(S(=O)(=O)c4cccc(C(=O)O)c4)CC3)n2)cc1	-8	-7	9.8*	0.053
CCOC(=O)c1nn(-c2cccc(C)c2)c2nnc(Cc3ccc(C)cc3)c(=O)n12	-13	-16	3	-0.86
CCCSc1ccc(-c2nn(-c3ccccc3)cc2/C=C(/C#N)C(=O)N2CCOCC2)cc1	-14	5	8.8*	-0.56
N/C(Cc1ccc([N+](=O)[O-])cc1)=N\OC(=O)COc1ccccc1Cl	-2	-11	4	-0.2
N#CC(c1cccc(C(F)(F)F)c1)(c1ncc(C(F)(F)F)cc1Cl)N1CCOCC1 (stereo not drawn)	-12	-12	0	0.36
SMILES	NCF1 inh	pCIP destab	RAM inhibit	Dynein transport
COc1cccc(CN(CC2CCCO2)S(=O)(=O)c2ccc(-n3cnnn3)c(OC)c2)c1 (stereo not drawn)	4	-8	2	-0.78
COc1ccccc1C(CC(=O)c1ccccc1)CC(=O)c1ccccc1	-2	-4	11*	-1.1
COc1cccc(-c2cc(C(F)(F)F)nc(NCc3ccco3)n2)c1	-14	-8	8.9*	-0.47
O=C(NCc1ccc(Cl)s1)c1cc(COc2c(F)cccc2F)on1	-15	-3	9.1*	-0.97
COc1ccc(C2C3=C(CCCC3=O)Nc3nc(SCc4ccc(C(=O)O)cc4)nn32)cc1OC (stereo not drawn)	-5	-8	8.8*	-0.14
COC(=O)C(CC(=O)c1ccc(Cl)cc1)c1ccc(C(C)C)cc1 (stereo not drawn)	32*	-12	1	-0.46
CCOC(=O)c1sc(-c2ccccc2)cc1NC(=O)CSc1nnnn1C	-23	3	8.4*	0.72
CC(=O)NC12CC3CC(C1)CC(C(=O)Nc1nccs1)(C3)C2	-10	8	10*	-0.45
O=C(C1=C[C@@H](c2ccc(Br)cc2)C[C@@H](OCc2ccc(CO)cc2)O1)N1CCOCC1	-1	-10	9.2*	0.19
CC(=O)Nc1ccc(S(=O)(=O)N2CCN(C(=O)c3ncoc3-c3ccc(F)cc3)CC2)cc1	x	-3	x	x
O=C(O)C(CO)(c1ccccc1)c1ccccc1	x	4	x	x
O=C1CCCC2=C1C(c1ccccc1)CC(=O)N2c1ccc(F)cc1F (stereo not drawn)	-7	7	1	-0.06
Cc1ccc2cc3c(N)c(C(=O)Nc4c(C)[nH]c(=O)[nH]c4=O)sc3nc2c1	-26	-4	9.5*	0.54
CC1CCCN(CCCOc2ccccc2-c2ccccc2)C1 (stereo not drawn)	31*	1	0	-0.51
CCSS(=O)(=O)c1cccc2cccnc12	52*	0	x	-0.57
C#CCOCCOCCOCCNc1nc(N2CCN(C(=O)C(Cc3cc4ccccc4[nH]3)n3cc(C(N)Cc4ccc(O)cc4)nn3)CC2)nc(N2CCN(C(=O)C(Cc3cc4ccccc4[nH]3)n3cc(C(N)Cc4ccc(O)cc4)nn3)CC2)n1 (stereo not drawn)	65*	-18	1	0.67
CN(C)c1ccc(C2SCCN2C(=O)c2ccc([N+](=O)[O-])cc2)cc1 (stereo not drawn)	-4	4	0	-0.11
CCOC(=O)CNc1nc(C(C)(C)C)nc2c1nnn2Cc1ccccc1Cl	-4	-10	10*	0.5
N#C/C(=C\c1ccc(C#N)cc1)C(=O)c1ccccc1	-16	3	x	0.14
CSCCC(NS(=O)(=O)c1ccc(Cl)cc1)C(=O)OCc1cccc(Cl)c1 (stereo not drawn)	-10	0	8.5*	0.14
COc1ccc(S(=O)(=O)N2CCN(c3cccc(C)c3C)CC2)cc1	-32	1	8.4*	-0.16
Fc1cnc(Cl)nc1NC1CCCCC1	x	0	x	x
Cc1cccc(Nc2nnc(SCC(=O)NCc3cccs3)s2)c1C	-19	2	-1	0.65
Cc1cccc(C(=O)c2cnc3ccccc3c2-c2ccccc2)c1	-1	5	9.9*	0.029
CCCCc1nnc(NC(=O)C23CC4CC(CC(NC(C)=O)(C4)C2)C3)s1	x	-8	x	x
NS(=O)(=O)c1ccc(NC(=O)CSc2nnc(COc3ccccc3Cl)n2C2CC2)cc1	-3	-3	9.5*	0.84
CC(C)CC(COCc1ccc(C(F)(F)F)cc1)N1CCN(C(=O)c2ccc(C(F)(F)F)cc2)CCC1=O (stereo not drawn)	-7	-4	4	-0.29
Cc1ccccc1/C=C1\CCCc2ccccc2C1=O	25	20	-1	-0.0025
N#CC1=C(N)NC(SCC(=O)c2ccccc2)=C(C#N)C12CCCC2	-24	-1	11*	-0.22
